From the array DNA melting data of Ke et al. (doi:10.1101/2024.01.08.574731)

Columns and labels:
[1] = melting temperature; fluorescence melt of hairpins on a sequencing array, two-state fit, raised by 9.35 °C to match UV melts; settings: sodium 0.088 M
Procedure, shortened: (§1)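 To match UV melts, fitted temperatures were raised by 9.35 °C. These fits were bootstrapped two-state models that gave melting temperature and folding enthalpy, combined by inverse variance over four replicates. The input was normalised Cy3 fluorescence of library hairpins with annealed Cy3 and quencher oligos on a sequenced MiSeq flow cell, imaged in 50 mM Na-HEPES pH 8.0, 25 mM NaCl in 2.5 °C steps up to 60 °C.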

[2] = folding enthalpy; higher = less favourable; fluorescence melt of hairpins on a sequencing array, two-state fit; settings: sodium 0.088 M
Procedure, shortened: as §1

Sequence | Tm [1] [°C] | folding enthalpy [2] [kcal/mol]
GTACTGGGAAACCAGTAC (((((((....))))))) | 58.5 | -36.9
GGGCACGAAAGTGCACCC ((((((....)))..))) | 58.2 | -10.8
GATCGAGCTGTCGATC ((((((....)))))) | 51.3 | -38.6
GAATCAGGAAACTGATCC (.(((((....))))).) | 32.6 | -15.4
GATCCCTAAAGGGATC ((((((....)))))) | 60.6 | -36.5
GCGAATCGAAAGATACGC (((.(((....))).))) | 55.5 | -44.5
GACACCGAAAGGTAAGTC ((((((....)))..))) | 38.5 | -20.2
GTCCATGGAAACACGGAC ((((.((....)).)))) | 42.1 | -25
GATCGTAATAACGATC ((((((....)))))) | 53.9 | -37
GACGGCGGAAACGCCGCC (.(((((....))))).) | 54.9 | -8.56
GCATCAGGAAACTGATGC (((((((....))))))) | 67.1 | -46.9
GCGTTTTTACGC ((((....)))) | 55.2 | -26.9
GATCCAGCTATGGATC ((((((....)))))) | 58.8 | -33.5
GGGGAACGAAAGTTTCCC (((.(((....))).))) | 61.1 | -36.8
GGCCTGCCGAAAGGCGCC (((..(((....)))))) | 49.4 | -13.7
GAGCCGGGAAACTGGCTC (((((.(....).))))) | 63.3 | -36.2
GGACGTCGAAAGACTTCC (((.(((....))).))) | 48.1 | -29.9
GCCTATGGAAACATGGGC (((.(((....))).))) | 51.7 | -46.6
GAGGCCGAAAGGCCCCTC ((((((....)))..))) | 49.7 | -9.61
GGTTACGGAAACGTAGTC (..((((....))))..) | 25.7 | -12.7
GCCTCGCGAAAGCGCGGC (((.(((....))).))) | 61.3 | -40.8
GATGGCGAAAGCCCGATC ((((((....)))..))) | 27.7 | -9.89
GATCTTTCCGAAGATC ((((((....)))))) | 46.4 | -33.1

Sequence | Tm [1] [°C] | folding enthalpy [2] [kcal/mol]
GGCTCAGCGAAAGCTGCC (((..(((....)))))) | 44.2 | -12.3
GCCACCGCGAAAGCGGGC (((..(((....)))))) | 47.5 | -7.35
GCCTAAGAAATTAGGC ((((((....)))))) | 52.5 | -28.8
GCATACGCGAAAGCGTGC (((..(((....)))))) | 48.7 | -10.8
GCGACAAATCGC ((((....)))) | 43.6 | -16.5
GGATCTGGAAACAGATCC (((((((....))))))) | 62.4 | -47.9
CGTTCGGAAACGAACACG ((((((....)))..))) | 39.1 | -11.5
GCCTGAGGAAACTCAAGC ((.((((....)))).)) | 35.1 | -21.6
GGTCACGAAAGTGCCACC ((((((....)))..))) | 44.4 | -12.9
GCGGCCTACCGC ((((....)))) | 55.8 | -29.4
GATCTGCGCACAGATC ((((((....)))))) | 52.8 | -38.3
GCCCCCGAAAGGGTCGGC ((((((....)))..))) | 50.4 | -17.1
GATTTTGAAAAAAATC ((((((....)))))) | 40.7 | -23.7
GCAAATCGAAAGATGTGC (((.(((....))).))) | 48.8 | -28.3
GTCCACGAAAGTGCGGAC ((((((....)))..))) | 45 | -17.4
GCAAACGAAAGTTACTGC ((((((....)))..))) | 27.3 | -13.3
GCGACATATCGC ((((....)))) | 49.9 | -23.4
GCCTGCGGAAACGCAAGC ((.((((....)))).)) | 48 | -18.5
GCCACGCGAAAGCGATGC ((..(((....)))..)) | 43.3 | -12.7
GATCAATCGATTGATC ((((((....)))))) | 51.3 | -53.5
GCTGGGGGAAACCTCGGC ((.(.((....)).).)) | 44.4 | -28.9
GGCACCGAAAGGTATGCC ((((((....)))..))) | 51.6 | -25.1
GATCTCACCGGAGATC ((((((....)))))) | 52.2 | -43.9

Sequence | Tm [1] [°C] | folding enthalpy [2] [kcal/mol]
GAGGCAGGAAACCGCCTC (((((.(....).))))) | 54.9 | -33.2
GCGTACGGAAACGCACGC ((((.((....)).)))) | 55.4 | -46.7
GGTCAACGAAAGTTTACC (((.(((....))).))) | 42.8 | -28.8
GATCTAGCTATAGATC ((((((....)))))) | 47.7 | -40.2
GGGATGGGAAACCATTCC ((.((((....)))).)) | 50.2 | -31.1
GTCGCCCGAAAGGGGAC (((.(((....)))))) | 55.2 | -21.4
GCCATTCCGAAAGGAGGC (((..(((....)))))) | 44.2 | -18.4
GTGGCCGAAAGGCAACAC ((((((....)))..))) | 55.5 | -13.3
GTCCATGGAAACATGGGC (.(((((....))))).) | 54 | -42.9
GGGCGTGGAAACACACCC (((.(((....))).))) | 51.8 | -40.7
GGGGACGAAAGTCGCCC ((((((....))).))) | 64.9 | -13.9
GCACGGCGAAAGCCCAGC ((..(((....)))..)) | 38.4 | -12.2
GCTCACGGAAACATGAGC (((((.(....).))))) | 44.9 | -34.6
GCCCAGCGAAAGCATGGC (((..((....))..))) | 56 | -16
GCTCCCGAAAGGGTTAGC ((((((....)))..))) | 43.3 | -16.2
GTGTCACGAAAGTGCCAC (((.(((....))).))) | 52.2 | -51.5
CGAGTGCGGAAACGCTCG (((..(((....)))))) | 47.7 | -21.6
GGAGACGAAAGTCTGTCC ((((((....)))..))) | 34.5 | -11.2
GCTCGCGAAAGCGTTAGC ((((((....)))..))) | 45.9 | -14.1
GCTACCGGAAACGACAGC (((..((....))..))) | 27.5 | -15.8
GATCGCCTGAGCGATC ((((((....)))))) | 68.7 | -29.1
GGAGAGCGAAAGCTATCC (((.(((....))).))) | 57.6 | -42.1
GATCCATCCATGGATC ((((((....)))))) | 55.8 | -43.4

Sequence | Tm [1] [°C] | folding enthalpy [2] [kcal/mol]
GGGGTCGGAAACGGCCTC (.((.((....)).)).) | 51.5 | -26.4
GACAGTACGAAAGTAGTC (((..(((....)))))) | 31.1 | -16.2
GCTAAGCGAAAGCTGGGC ((..(((....)))..)) | 52.9 | -17.7
GCAGAGCGAAAGCAATGC (((..((....))..))) | 53.9 | -21
GCGTCAGGAAACTGATGC ((.((((....)))).)) | 54.5 | -43.6
GTAGGGGGAAACTCCTAC (((((.(....).))))) | 47.2 | -28.5
GTGGTTGCGAAAGCACAC (((..(((....)))))) | 42.7 | -15.6
GACGTAGGAAACTACGTC (((((((....))))))) | 63.3 | -44
CGAGCGGAAACGCAATCG ((((((....)))..))) | 38.7 | -19.3
GACTTGGGAAACTAAGTC (((((.(....).))))) | 42.5 | -28.2
GGGGCTGCGAAAGCACCC (((..(((....)))))) | 62.5 | -24.5
GAACCCGAAAGGGGTTTC ((((((....)))..))) | 46.9 | -11.6
GATCCTTTTTAGGATC ((((((....)))))) | 53.9 | -34.7
GCAGAAGGAAACTCCTGC ((((.((....)).)))) | 40.1 | -20.9
GCTCCGACGAAAGTCAGC (((..(((....)))))) | 32.2 | -13.3
CGCGCGGAAACGCCTGCG ((((((....)))..))) | 46.8 | -17.2
GGGGTTGGAAACGATCCC (((.(.(....).).))) | 39.1 | -23
GATCATCTAAATGATC ((((((....)))))) | 47.4 | -35.9
GACCAGGGAAACCTAGTC (((.(((....))).))) | 32.7 | -16.9
GCATCCGAAAGGACATGC ((((((....)))..))) | 43.3 | -23.1
GGACGCTCGAAAGAGTCC (((..(((....)))))) | 46.5 | -22.1
GTTACGGGAAACTGTGAC ((.((.(....).)).)) | 32.5 | -24.5
GTCTCAGGAAACTGAGAC (((((((....))))))) | 59.5 | -46.1
